Results reported in the RNAGym collection of RNA variant scans (doi:10.1126/science.aae0568).
Fewer inactive variants are shown than the library holds.

B1: tRNA (parent)
chain: GUUCCGUUGGCGUAAUGGUAACGCGUCUCCCUCCUAAGGAGAAGACUGCGGGUUCGAGUCCCGUACGGAACG

Variants of: B1
Test: yeast fitness relative to wild type (ratio to wild type); higher = fitter; tRNA-Arg(CCU), competitive growth, 37 C, YPD
Outline: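 For this measurement, the tRNA-Arg(CCU) gene was varied by chemical synthesis at a 3% per-site mutation rate across 69 sites, and each variant was placed at the native genomic locus in Saccharomyces cerevisiae. The pooled strains went through a 24-hour competition in YPD at 37°C in six parallel replicates, with amplicons from start and end populations read by 100-nucleotide paired-end sequencing. Darwinian fitness relative to wild type followed from the change in each genotype's frequency. Genotypes needed ≥ 100 starting reads, and estimates < 0.5 were set to 0.5.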

Variant	yeast fitness
GUUCCGUUGGUGUAAUGGUAACGCGUCUCCCCCCUAAGGUGAAGACUGCGGGUUCGAGUCCCGUACGGAACG [C11U U32C A40U]	0.785
GUUCCGUUGGCAUAGUGGUAAUGCGUCUCCAUCCGAAGGAGAAGACUGCGGGUUCGAGUCUCGUCCGGAACG [G12A A15G C22U C31A U35G C61U A65C]	≤ 0.5
GUUCCGUUGGUGUAAUGGUAACGCGUCUCCCUCCUAAGGAGAAGACUGCGGGUUCGAGACCCGGACGGAACG [C11U U59A U64G]	≤ 0.5
GUUCCGUUGGCAUCAUGGUAACGCGUCUCCCUCCUAAGGAGAAGACUGCGGGUUCGAGUCCCGUACGGAACG [G12A A14C]	0.796
GUUCCGUUGGCAUACUGGUAACGCGUGUCCCUCCUAAGGAGAAGACUGGGGGUUCGAGUCCCGUACGGAACG [G12A A15C C27G C49G]	≤ 0.5
GUUCCGUUGGCAUCAUGGUAACGCGUCUCCCUCUUAGGGAGAAGACUGCGGGUUCGAGUCCCGUACGGAACG [G12A A14C C34U A37G]	≤ 0.5
GUUCCGUUGGUGUAAUGGUAACGCGUCUCCCUCCAAAAGAGAAGACUGCGGAUUCCAGUCCCGUACGGAACG [C11U U35A G38A G52A G56C]	≤ 0.5
GUUCCGUUGGCAUGAUGGUAACGCGUCUCCCUCCUAUGGAGAAGACUGCGGGUUCGAGUCCCGUACGGAACG [G12A A14G A37U]	0.551
GUUCCGUUGGCAUACUGGUAACGCGUCUCCCUCCUAAGGAGAAGAGUGCGGGUUCGAGUCCCGUACGGAACG [G12A A15C C46G]	0.567
GUUCCGUUGGCAUAGUGGUAACGCGUCUCCCUCCUAAGGAGAAGACUGCGGGUGCGAGUCCCGUACGGAACG [G12A A15G U54G]	≤ 0.5
GUUCCGUUGGCAUAAUGGUAACGCGUCUCCCUCCUAAGGAGAAGACUGCGGGUUCGAGUCCCGUACGGAACG [G12A]	0.999
GUUCCGUUGGCAUAGUGGUAACGCGUCUCCAUCCUAAGGAGAAGACUGCGGGUUCGAGUCCCGUACGGAACG [G12A A15G C31A]	≤ 0.5
GUUCCGUUGGCAUAGUGGUAACGCGUCUCCCUCCUAAGGAGAAGACUGCGGGUUCGAGUCCCGUACGGAACG [G12A A15G]	0.843
GUUCCGUUGGCAUAUUGGUAACGCGUCUCCCUCCUAAGGAGAAGACUGCGGGUUCGAGUCCCGUACGGAACG [G12A A15U]	0.782
GUUCCGUUGGUGUAAUGGUAACGCGUCUCCCCCCUAAGGAGAAGACUGCGGGUUCGAGUCCCGUACGGAACG [C11U U32C]	0.933
GUUCCGUUGGUGUAAUGGUAACGCGUCUCCCACCUAAGGAGAAGACUGCGGGUUCGAGUCCCGUACGGAACG [C11U U32A]	0.772
GUUCCGUUGGUGUAAUGGUAACGCGUCUCCCUCCAAAAGAGAAGACUGCGGGUUCGAGUCACGUACGGAACG [C11U U35A G38A C61A]	≤ 0.5
GUUCCGUUGGCAUACUGGUAACGCGUCUCCUUCCUAAGGAGAAGACUGCGGGUUCGAGUCCUGUAGGGAGCG [G12A A15C C31U C62U C66G A70G]	≤ 0.5
GUUCCGUUGGUGUAAUGGUAACGCGUCUCCCUCCCAAGGAGAAGACUGCGGGUUCGAGUCCCGUACGGAACG [C11U U35C]	0.7

Variant	yeast fitness
GUUCCGUUGGCAUGAUGGUAACGCGUCUCGCUCCUAAGGAGAAGAAUGCGGGUUCGAGUCCCGUACGGAACG [G12A A14G C30G C46A]	0.882
GUUCCGUUGGUGUAAUGGUAACGCGUCGACCUCCUAAGGAGAAGACUGCGGGUUCGAGUCCCGUACGGAACG [C11U U28G C29A]	≤ 0.5
GUUCCGUUGGCAUGAUGGUGACGCGUCUCCCUCCUAAGGAGAAGACUGCGGGUUCGAGUCCCAUACGGAACG [G12A A14G A20G G63A]	≤ 0.5
GUUCCGUUGGUGUAAUGGUAACGCGUCUCCCUCCUAAGGAGAAGACUGCGGGUACGAGUCCUGUACGGAACG [C11U U54A C62U]	≤ 0.5
GUUCCGUUGGCAUACUGGUAACGCGUCUCCCUCCUAAGGAGAAGUCUGCGGGUUCGAGUCCCGUACGGAACG [G12A A15C A45U]	0.87
GUUCCGUUGGCAUCAUGGUAACGCGUCUCCCUCGUAAGGAGAAGACUGCGGGUUUGAGUCCCGUACGGAACG [G12A A14C C34G C55U]	≤ 0.5
GUUCCGUUGGUGUAAUGGUAACGCGUCUCCCUCCUAAGGAGAAGACUGCGGGUUCGAGACCCGUAGGGAACG [C11U U59A C66G]	≤ 0.5
GUUCCGUUGGUGUAAUGGUAACGCGUCUCCCACCUAAGGAGAAGACUGCAAGUUCCAGUCGCGUACGGAACG [C11U U32A G50A G51A G56C C61G]	≤ 0.5
GUUCCGUUGGCAUAGUGGUAACGCGUCUCCCUCCUAAGGAGAACACUGCGGGUUCGAGACCCGUACGGAACG [G12A A15G G44C U59A]	≤ 0.5
GUUCCGUUGGUGUAAUGGUAACGCGUCUCCCUCCUAAGGAGAAGACUGCGGGUUCGAGACCCGUACAGAACG [C11U U59A G67A]	0.542
GUUCCGUUGGUGUAAUGGUAACGCGUCUCCCUCCUAAGGAGAAGACUGCGGGUUCGAGUCCCGCGCGGAACG [C11U U64C A65G]	0.667
GUUCCGUUGGCAUAGUGGUAACGCGUCUCCCUCCUAAGGAGAAGACUACGGGUUCGAGUCCCGUACGGAACG [G12A A15G G48A]	0.763
GUUCCGUUGGUGUAAUGGUAACGCGUCUCCCUCCAAAGGAGAAGACUCCGGGUUCGAGUCUCGUACGGAACG [C11U U35A G48C C61U]	≤ 0.5
GUUCCGUUGGUGUAAUGGUAACGCGUCUCCCUCCUAAGGAGAAGACUGCGGGAUCGAGUCCCGUACGGAACG [C11U U53A]	0.751
GUUCCGUUGGUGUAAUGGUAACGCGUCUCCCUCCUAAGGAGAAGACUGCGGGGUCGAGUCCCGUACGGAACG [C11U U53G]	0.608
GUUCCGUUGGUGUAAUGGUAACGCGUCUCCCUCCUAAGGAGAAGACCGCGGGUUCGAGUCCCGUACGGAACG [C11U U47C]	1.04
GUUCCGUUGGUGUAAUGGUAACGCGUCUCCCUCCUAAGGAGAAGACGGCGGGUUCGAGUCCCGUACGGAACG [C11U U47G]	0.688
GUUCCGUUGGCAUACUGGUAACGCGUCUCCCUCCUAAGGAGAAGACUGCGGGUUCGAGUCCUGUAGGGAGCG [G12A A15C C62U C66G A70G]	0.562
GUUCCGUUGGCAUGAUGGUAACGCGUCUCGCUCCUAAGGAGAAGAAUGCGGGUUCGAGUCCCGUACUGAACG [G12A A14G C30G C46A G67U]	≤ 0.5
